Laboratory results published in publication PMC3594138 (Bioorganic & medicinal chemistry letters, 2013).
Read-outs that look alike come from different tables or passages of the source.

Experiments:
isolated rat heart = settings: uptake-2 blocked pharmacologically; cited from earlier work
[1] = rats, t = 30 min, n = 5, mean ± SD; cited from earlier work
[2] = Biodistribution studies in rats; type: in vivo, rat; settings: t = 30 min after intravenous injection, n = 5, mean ± SD
Outline: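 Rats received the fluorine-18 labelled test compound by intravenous injection. Tissue radioactivity was determined 30 min later and expressed as % injected dose/g, with n = 5 each.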

[3] = MicroPET imaging study in rhesus macaque; type: in vivo, rhesus macaque monkey; settings: PET

[^11C]-(−)-m-hydroxyephedrine [[^11C]HED]
Neuronal uptake rate Kup (isolated rat heart): 2.7 ± 0.4 ml/min/g wet

N=C(N)NCc1cccc([123I])c1 [[^123I]MIBG, [^123I]-m-iodobenzylguanidine]
Major Clearance T1/2 (isolated rat heart): 3.5 ± 1.8 h

NC(N)=NCc1cccc([125I])c1 [[^125I]MIBG]
Tissue concentration, adrenal medulla [1]: 1.53 ± 0.08 % injected dose/g
Tissue concentration, blood [1]: 0.10 ± 0.01 % injected dose/g
Tissue concentration, liver [1]: 1.19 ± 0.06 % injected dose/g
Tissue concentration, lung [1]: 2.31 ± 0.19 % injected dose/g
Tissue concentration, spleen [1]: 0.85 ± 0.06 % injected dose/g

N=C(N)NCCc1ccc([18F])c(O)c1 [[^18F]4F-MHPG, [^18F]4-fluoro-m-hydroxyphenethylguanidine]
Tissue concentration, adrenal medulla [2]: 0.54 ± 0.08 % injected dose/g
Tissue concentration, blood [2]: 0.07 ± 0.01 % injected dose/g
Tissue concentration, left ventricle [2]: 1.45 ± 0.13 % injected dose/g
Tissue concentration, liver [2]: 1.14 ± 0.16 % injected dose/g
Tissue concentration, lung [2]: 0.43 ± 0.08 % injected dose/g
Tissue concentration, spleen [2]: 0.56 ± 0.10 % injected dose/g
Retention of the tracer in the lungs [3]: essentially no retention
Uptake in the liver relative to cardiac uptake [3]: a little lower than the cardiac uptake
Activity in the vertebrae of the spine (in vivo defluorination) ([3]; sagittal images): little or no activity

N=[11C](N)NCCc1ccc(F)c(O)c1 [[^11C]4F-MHPG, [^11C]4-fluoro-m-hydroxyphenethylguanidine]
Major Clearance T1/2 (isolated rat heart): > 73 h
Neuronal uptake rate Kup (isolated rat heart): 0.72 ml/min/g wet
Tissue concentration, adrenal medulla [1]: 0.56 ± 0.21 % injected dose/g
Tissue concentration, blood [1]: 0.08 ± 0.01 % injected dose/g
Tissue concentration, left ventricle [1]: 1.77 ± 0.27 % injected dose/g
Tissue concentration, liver [1]: 1.22 ± 0.18 % injected dose/g
Tissue concentration, lung [1]: 0.56 ± 0.15 % injected dose/g
Tissue concentration, spleen [1]: 0.52 ± 0.10 % injected dose/g

N=C(N)NCc1ccc([18F])cc1 [[^18F]PFBG, p-[^18F]fluorobenzylguanidine]
Major Clearance T1/2 (isolated rat heart): 0.53 ± 0.06 h
